In brackets after ≈: the same amount, converted by molar mass.
Key:
[1] = test system: Vero; assay: Cytotoxicity against african green monkey Vero cells after 72 hrs by MTT assay; assay type: cell-based; conditions: Chlorocebus sabaeus
Summary of the method: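 Vero (CCL-81) cells in MEM with 10% FBS, penicillin-streptomycin and Glutamax, seeded at 3.0×10⁴ per well and left to adhere overnight. Compounds added from DMSO at final 100–0.16 μM, triplicate, for 72 h at 37 °C, 4.5% CO2. Then MTT 1.0 mg/mL in phenol-red-free RPMI for 3 h, formazan dissolved in isopropanol, A570 minus A690. Viability taken relative to DMSO control; EC50 from dose-response curves.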

[2] = test system: Mycobacterium tuberculosis; assay: Antitubercular activity against Mycobacterium tuberculosis H37Rv in Middlebrook 7H9 broth with glucose after 7 to 14 days by broth microdilution method; assay type: functional
Summary of the method: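 Broth microdilution of H37Rv in 7H9 with 0.8 g/L NaCl, 5 g/L BSA fraction V, 4 g/L glucose and 0.05% Tyloxapol. Run in quadruplicate from DMSO stocks with DMSO controls; isoniazid positive control.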

[3] = test system: Liver; assay: Half life in CD-1 mouse liver microsomes; assay type: ADME, Microsome
Summary of the method: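 CD-1 mouse liver microsomes; compound from 2 mM DMSO stock in 0.1 M sodium phosphate pH 7.4 with NADPH, preincubated 5 min at 37 °C before microsomes added. Aliquots taken at 0–60 min and quenched with ice-cold acetonitrile, run in duplicate. Minus-NADPH control sampled at 0 and 60 min. Remaining parent measured by isocratic C8 HPLC with UV at 220 nm.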

[4] = test system: Mycobacterium tuberculosis; assay: Antitubercular activity against Mycobacterium tuberculosis H37Rv in Middlebrook 7H9 broth with butyrate after 7 to 14 days by broth microdilution method; assay type: functional
[5] = test system: Mycobacterium tuberculosis; assay: Antitubercular activity against Mycobacterium tuberculosis H37Rv in GAST media with glycerol and alanine after 7 to 14 days by broth microdilution method; assay type: functional
[6] = Solubility of the compound; assay type: physicochemical
[7] = Therapeutic index, ratio of EC50 for african green monkey Vero cells to MIC for Mycobacterium tuberculosis H37Rv; assay type: cell-based; conditions: read-out: TI
[8] = test system: Liver microsomes; assay: Drug metabolism in human liver microsomes; assay type: ADME, Microsome
[9] = test system: Liver microsomes; assay: Half life in human liver microsomes; assay type: ADME, Microsome

Compound	EC50 [1] [µM]	MIC99 [2] [µM]	t1/2 [3] [min]	MIC99 [4] [µM]	MIC99 [5] [µM]	solubility [6]	selectivity ratio [7]	Drug metabolism [8]	t1/2 [9] [min]
O=C(Nc1nc(-c2ccccn2)cs1)c1ccc(Br)cc1	4.7	0.19 (≈ 0.0684 µg/mL)	6.8	0.098 (≈ 0.0353 µg/mL)	0.049 (≈ 0.0177 µg/mL)	–	–	–	–
O=C(Nc1nc(-c2ccccn2)cs1)c1ccccc1OCc1ccccc1	–	> 50	–	> 50	50 (≈ 19.4 µg/mL)	Insoluble	–	–	–
O=C(Nc1nc(-c2ccccn2)cs1)c1cccc(Cl)c1	7	0.19 (≈ 0.06 µg/mL)	19	0.024 (≈ 0.00758 µg/mL)	0.049 (≈ 0.0155 µg/mL)	–	30	Active	28
Cc1cccc(C(=O)Nc2nc(-c3ccccn3)cs2)c1	4.1	0.19 (≈ 0.0561 µg/mL)	6.7	0.049 (≈ 0.0145 µg/mL)	0.049 (≈ 0.0145 µg/mL)	–	11	–	–
COc1ccc(C(=O)Nc2nc(-c3ccccn3)cs2)cc1	9.2	0.39 (≈ 0.121 µg/mL)	16	0.19 (≈ 0.0592 µg/mL)	0.098 (≈ 0.0305 µg/mL)	–	24	–	–
O=C(Nc1nc(-c2ccccn2)cs1)c1cccc(Br)c1	16.1	0.098 (≈ 0.0353 µg/mL)	11	0.024 (≈ 0.00865 µg/mL)	0.049 (≈ 0.0177 µg/mL)	–	–	–	–
O=C(Nc1nc(-c2ccccn2)cs1)c1ccccn1	5.4	6.3 (≈ 1.78 µg/mL)	–	3.1 (≈ 0.875 µg/mL)	1.6 (≈ 0.452 µg/mL)	–	0.9	–	–

Source: ChEMBL document CHEMBL2440116, “Structure-activity relationships of 2-aminothiazoles effective against Mycobacterium tuberculosis” (Bioorg Med Chem, 2013)
